Data as given in ChEMBL document CHEMBL3763084, “Design and synthesis of substituted pyrido[3,2-d]-1,2,3-triazines as potential Pim-1 inhibitors” (Bioorg Med Chem Lett, 2016).
Calls of active or inactive are those of the source. The calls are words filed in the database; no cut-off is given here.

What was measured:
[1] = target: T1, Serine/threonine-protein kinase pim-1 (Homo sapiens, UniProt P11309); test: Inhibition of Pim 1 (unknown origin) after 50 mins by HTRF method
[2] = test system: LNCaP; test: Antiproliferative activity against human LNCAP cells after 96 hrs by MTT assay; type: functional, cell-based
[3] = Antiproliferative activity against human PC3 cells after 96 hrs by MTT assay; type: functional, cell-based; details: PC-3, 96 h
[4] = target: T1, Serine/threonine-protein kinase pim-1; details: PC-3, 10 uM
[5] = target: T1, Serine/threonine-protein kinase pim-1; details: PC-3, 10 uM; remark: listed apart in the source
[6] = target: T1, Serine/threonine-protein kinase pim-1; details: PC-3, 10 uM; remark: listed apart in the source
[7] = target: T1, Serine/threonine-protein kinase pim-1; test: Inhibition of Pim1 in human PC3 cells assessed as decrease in c-Myc level at 5 to 20 uM after 24 hrs by western blot analysis; type: cell-based; details: PC-3
Summary of the method: (§1)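 PC-3 cells were exposed for 24 h to the test compound at 0, 5, 10 or 20 μM, with DMSO as the negative control and a reference Pim-1 inhibitor at 10 μM. Lysates were analysed by western blot for BAD phospho-Ser112, 4E-BP1 phospho-Thr37/46, c-Myc and total Pim-1.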

[8] = test system: PC-3; test: Effect on PIM1 expression in human PC3 cells at 5 to 20 uM after 24 hrs by western blot analysis; type: functional, cell-based; summary of the method: as §1
[9] = target: T1, Serine/threonine-protein kinase pim-1; test: Inhibition of Pim1 in human PC3 cells assessed as decrease in BAD phosphorylation at Ser112 residue after 24 hrs by western blot analysis; type: cell-based; details: PC-3; summary of the method: as §1
[10] = target: T1, Serine/threonine-protein kinase pim-1; test: Inhibition of Pim1 in human PC3 cells assessed as decrease in 4E-BP1 phosphorylation at Thr37/46 residue after 24 hrs by western blot analysis; type: cell-based; details: PC-3; summary of the method: as §1

In the case of `CCCCOc1ccc2nnnc(Nc3cccc(OC(F)(F)F)c3)c2n1`, the IC50 [1] is reported as > 10 µM.
Molecule `FC(F)(F)Oc1cccc(Nc2nnnc3ccc(N4CCOCC4)nc23)c1` has an IC50 [1] of 1.45 µM, an IC50 [2] of 31 µM and an IC50 [3] of 41 µM.
With `CC1CCCCN1c1ccc2nnnc(Nc3cccc(OC(F)(F)F)c3)c2n1` (stereo not given) the IC50 [1] was 1.31 µM.
For `CC1CCN(c2ccc3nnnc(Nc4cccc(OC(F)(F)F)c4)c3n2)CC1`, the IC50 [1] was > 10 µM.
For `CN1CCN(c2ccc3nnnc(Nc4cccc(OC(F)(F)F)c4)c3n2)CC1`, the IC50 [1] was 0.6 µM, the IC50 [2] was 20.3 µM and the IC50 [3] was 24 µM.
With `FC(F)(F)Oc1cccc(Nc2nnnc3ccc(NCC4CCNCC4)nc23)c1` the IC50 [1] was 0.8 µM, the IC50 [2] was 11.5 µM and the IC50 [3] was 8.32 µM.
In the case of `CN1CCC(CNc2ccc3ncc(-c4cccc(OC(F)(F)F)c4)n3n2)CC1` [SGI-1776], the inhibition [4] is reported as “Active”, the inhibition [5] is reported as “Active” and the inhibition [6] is reported as “Active”. The IC50 [2] was 6.85 µM and the IC50 [3] was 4.86 µM.
`FC(F)(F)Oc1cccc(Nc2nnnc3ccc(N4CCC(N5CCCCC5)CC4)nc23)c1` showed an IC50 [1] of 2.47 µM, an IC50 [2] of 4.9 µM and an IC50 [3] of 5.58 µM.
In the case of `FC(F)(F)Oc1cccc(Nc2nnnc3ccc(N4CCC(N5CCCC5)CC4)nc23)c1`, the inhibition [7] is reported as “Active”, the Activity [8] is reported as “inactive” and the IC50 [1] is reported as 1.05 µM. For the same molecule, the inhibition [9] was “Dose-dependent effect”, the inhibition [10] was “Dose-dependent effect” and the IC50 [2] was 10.7 µM. It also gave an IC50 [3] of 8.16 µM.
In the case of `FC(F)(F)Oc1cccc(Nc2nnnc3ccc(Cl)nc23)c1`, the IC50 [1] is reported as > 10 µM, the IC50 [2] is reported as 8.62 µM and the IC50 [3] is reported as 5.99 µM.
In the case of `CN1CCC(CNc2ccc3nnnc(Nc4cccc(OC(F)(F)F)c4)c3n2)CC1`, the IC50 [1] is reported as 1.87 µM, the IC50 [2] is reported as 17.3 µM and the IC50 [3] is reported as 15.8 µM.
In the case of `CC(C)N1CCN(c2ccc3nnnc(Nc4cccc(OC(F)(F)F)c4)c3n2)CC1`, the IC50 [1] is reported as 1.08 µM, the IC50 [2] is reported as 10.7 µM and the IC50 [3] is reported as 13.8 µM.
In the case of `OCCNc1ccc2nnnc(Nc3cccc(OC(F)(F)F)c3)c2n1`, the IC50 [1] is reported as 2.1 µM, the IC50 [2] is reported as 42.9 µM and the IC50 [3] is reported as > 100 µM.
With `FC(F)(F)Oc1cccc(Nc2nnnc3ccc(N4CCCC4)nc23)c1` the IC50 [1] was > 10 µM, the IC50 [2] was > 100 µM and the IC50 [3] was > 100 µM.
For `COc1ccc2nnnc(Nc3cccc(OC(F)(F)F)c3)c2n1`, the IC50 [1] was 2.02 µM.
With `CC(C)(C)OC(=O)N1CCC(CNc2ccc3nnnc(Nc4cccc(OC(F)(F)F)c4)c3n2)CC1` the IC50 [1] was > 10 µM, the IC50 [2] was > 100 µM and the IC50 [3] was > 100 µM.
For `FC(F)(F)Oc1cccc(Nc2nnnc3ccc(N4CCNCC4)nc23)c1`, the IC50 [1] was 0.69 µM, the IC50 [2] was 8.51 µM and the IC50 [3] was 11.5 µM.
Molecule `CCN1CCN(c2ccc3nnnc(Nc4cccc(OC(F)(F)F)c4)c3n2)CC1` has an IC50 [1] of 2.04 µM, an IC50 [2] of 14.3 µM and an IC50 [3] of 16.9 µM.
With `CCOc1ccc2nnnc(Nc3cccc(OC(F)(F)F)c3)c2n1` the IC50 [1] was > 10 µM, the IC50 [2] was > 100 µM and the IC50 [3] was > 100 µM.
